Reference: ChEMBL document CHEMBL4261598, “Synthesis of novel mono and bis nitric oxide donors with high cytocompatibility and release activity” (Bioorg Med Chem Lett, 2018)
The source made the active and inactive calls. The rule behind the calls is not given here.

What was measured:
VSMC [1] = test: (§1) Cytotoxicity against human VSMC assessed as cell viability at 100 uM after 24 hrs by MTT assay; format: cell-based; conditions: vsmc, 24 h, 100 µM
Method in brief: (§2)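 Human vascular smooth muscle cells incubated 24 h with amidoximes over 0.001 to 100 µM; viability measured (method in Supporting Information). Mean ± SEM of three to four tests, two-way ANOVA.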

Liver = test: Induction of NO release in rat liver microsomes assessed as nitrite levels after 10 mins in presence of NADPH and dioxygen by Griess assay; format: functional; conditions: microsome
Method in brief: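 Amidoximes incubated 10 min with rat liver microsomes and NADPH; supernatant nitrite quantified by Griess assay, expressed as nmol NO2-/mg P450. Background from controls lacking microsomes, amidoxime or NADPH, or with parent nitrile, was subtracted. 4-Chlorobenzamidoxime served as reference. Mean ± SEM of three to five independent experiments.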

VSMC [2] = test: Induction of NO release in human VSMC assessed as intracellular S-nitrosothiol level at 100 uM after 1 hr by fluorimetric method; format: functional
Method in brief: (§3)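 HVSMC seeded in 6-well plates 48 h before, then incubated 1 h at 37°C with compound (mono-amidoximes and GSNO reference 100 µM, bis-amidoxime 50 µM); controls PBS with 0.1% DMSO. Cells washed and lysed, then RSNO and nitrite quantified immediately by fluorometric 2,3-diaminonaphthalene/N2O3 assay giving naphthotriazole (ex 375, em 415 nm). Mean ± SEM, three independent experiments.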

[3] = as §1; format: cell-based; conditions: VSMC cells, read-out: Activity; method in brief: as §2
VSMC [4] = test: Induction of NO release in human VSMC assessed as intracellular S-nitrosothiol level at 50 uM after 1 hr by fluorimetric method; format: functional; method in brief: as §3

Row | SMILES | Activity (VSMC [1]) | Activity (Liver) | Activity (VSMC [2]) | viability at 24 h, 100 µM [3] | Activity (VSMC [4])
1 | N/C(CCCCOc1ccccc1)=N\O | Non-Toxic | Active |  |  | 
2 | N[C@@H](CCC(=O)N[C@@H](CSN=O)C(=O)NCC(=O)O)C(=O)O |  |  | Active |  | 
3 | N/C(=N\O)c1ccc(Cl)cc1 |  | 1.3 nmol/mg | 0.03 µM |  | 
4 | COc1ccc(C(=N)NO)cc1 | Non-Toxic | 1.5 nmol/mg | 0.21 µM |  | 
5 | N/C(=N\O)c1ccc(O)cc1 |  | 2.4 nmol/mg | 0.2 µM | 74.7% | 
6 | N/C(CCCCOc1ccc(/C(N)=N/O)cc1)=N\O | Non-Toxic | Active |  |  | 0.17 µM
